FXN GAA850 act = FXN promoter activators, primary screen, cell-based, luciferase luminescence, HEK293 lucGAA850; HEK293 lucGAA850 FXN promoter luciferase reporter, 24 h; percent of 10 µM SAHA response; hit rate 0.56% among 360,000; activation, % at 6 µM;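 active = activation above the average of all compounds screened plus 3 SD, cutoff fixed separately per campaign, cut at about 7.5% in these data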;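 also: 0% = DMSO wells and 100% = 10 µM SAHA wells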
Env fusion inh = inhibitors of HIV-1 Env-driven cell-cell fusion, primary screen, HeLa-JRFL effector, CEM21 target cells, luciferase | inhibition, % at 12.3 µM | hit rate 1.1% among 360,000 | AID 651610, 2012;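 active = mean replicate inhibition score of at least 50 and every replicate individually at or above 50; inconclusive = only one of the two criteria met; inactive = mean below 50 and not all replicates reaching 50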;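 also: 0% = plate neutral controls and 100% = maraviroc near 300 nM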
NR2E3 ag-1 = NR2E3 agonists in two-hybrid cells, primary screen, cell-based, luminescence, CHO-S, Gal4-NCOR/VP16-NR2E3; hit rate 0.35% among 360,000; luciferase; Photoreceptor-specific nuclear receptor (Homo sapiens), Q9Y5X4; inhibition of corepressor binding, % at 3.98 µM;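 active = inhibition above the mean of all tested compounds plus 3 SD, cut at about 70% in these data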;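 also: 0% = DMSO with NR2E3 transfected cells and 100% = cells lacking NR2E3 construct; higher means lower luciferase signal from less NR2E3 corepressor binding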
Target sequence (Q9Y5X4 whole entry, looked up, the tested form may be a part): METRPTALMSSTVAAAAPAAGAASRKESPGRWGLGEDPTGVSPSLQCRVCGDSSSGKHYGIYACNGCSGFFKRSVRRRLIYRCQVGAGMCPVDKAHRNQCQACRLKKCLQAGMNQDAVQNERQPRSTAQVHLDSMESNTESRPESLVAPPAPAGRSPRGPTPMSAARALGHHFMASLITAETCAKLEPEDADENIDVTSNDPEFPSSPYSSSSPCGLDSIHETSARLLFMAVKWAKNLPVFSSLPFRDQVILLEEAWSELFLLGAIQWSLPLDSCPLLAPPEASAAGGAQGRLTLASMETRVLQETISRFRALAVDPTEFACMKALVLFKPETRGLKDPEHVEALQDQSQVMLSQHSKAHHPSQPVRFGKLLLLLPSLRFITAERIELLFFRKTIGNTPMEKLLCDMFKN
V-ATPase pHluor = regulators of yeast V-ATPase proton pumping, primary screen, pHLuorin cytosolic pH fluorescence; S. cerevisiae; response, % at 10 µM; hit rate 0.37% among 350,000; in the data active = response mostly above about 7.3%, no sharp cut-off; inactive = mostly below about 5.4%; also: actives read high
GalR3 antag = GalR3 antagonists in HEK293 cells, primary screen, cell-based, fluorescence readout | HEK293 GalR3-CNG cAMP membrane potential fluorescence; galR3 body fused to GalR1 C-terminus | hit rate 0.44% among 360,000 | inhibition, % at 3 µM | AID 651719, 2012;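 active = inhibition above the screen-wide average plus 3 SD, cut at about 13% in these data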;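 also: forskolin and galanin both at EC90 stimulate the cells; cAMP rise reported by CNG channel membrane potential dye signal; 0% = forskolin plus galanin with DMSO and 100% = forskolin alone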
Target sequence (O60755 1-299 limits assumed): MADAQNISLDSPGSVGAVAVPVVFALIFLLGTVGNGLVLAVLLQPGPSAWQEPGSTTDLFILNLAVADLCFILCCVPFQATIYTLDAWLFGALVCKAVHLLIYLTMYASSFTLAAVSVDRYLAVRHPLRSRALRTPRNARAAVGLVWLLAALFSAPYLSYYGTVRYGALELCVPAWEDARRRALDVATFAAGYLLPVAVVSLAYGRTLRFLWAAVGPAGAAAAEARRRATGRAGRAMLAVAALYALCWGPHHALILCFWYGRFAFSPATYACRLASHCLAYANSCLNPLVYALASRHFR
NR2E3 ag-2 = inhibitors of NR2E3-RetCOR corepressor binding, primary screen, NR2E3 agonist project, biochemical, TR-FRET, GST-NR2E3, biotin-RetCOR; inhibition of corepressor binding, % at 4.78 µM; hit rate 0.12% among 320,000; AID 2300, 2010; Photoreceptor-specific nuclear receptor (Homo sapiens), Q9Y5X4; 1536-well;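 active = percent inhibition above the cutoff of mean plus 3 SD of all tested compounds, set per screening campaign, cut at about 20% in these data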;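 also: 0% = DMSO wells and 100% = biotin wells as full block of FRET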
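Material: NR2E3–RetCOR corepressor complex / Amount: 1.35 nM GST-NR2E3 / Medium: Tris pH 7.5 / Compound: single nominal compound dose of 4.8 µM / Incubation: 5 h at 4 °C / Technique: TR-FRET, Eu(K)-anti-GST donor, streptavidin-D2 acceptor, ex 340, em 617/671 nm / Read-out basis: percent loss of FRET ratio relative to control wells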
GalR3 conf = GalR3 antagonist hit confirmation, cell-based, fluorescence, triplicate. shares compounds with GalR3 antag. HEK293 GalR3 CNG cAMP biosensor, membrane potential fluorescence; galR3 fused to GalR1 carboxy tail; challenged with forskolin and galanin at EC90. inhibition, % at 3 µM. hit rate 59% among 1,600. AID 652245, 2013;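 active = inhibition above the primary screen's cutoff, the mean inhibition of all screened compounds plus 3 SD, cut at about 13% in these data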;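 also: 0% = forskolin plus galanin and 100% = forskolin alone with DMSO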
CNG parental = nonspecific cAMP agonists in parental HEK-CNG cells, counter-screen for GalR3 antagonist project, cell-based, fluorescence, high throughput; shares compounds with GalR3 antag; HEK293-CNG parental cells, cAMP membrane potential fluorescence; normalised: DMSO wells 0%, forskolin wells 100%; activation, % at 3 µM; hit rate 10% among 1,600; in the data active = activation above about 1.3%
* hit, by the source's call; u = inconclusive; x = no result shown; ! = not confirmed by another sample; [ ] = dose if it differs, or a comment. The list is not random: actives were taken first. Their share in the collection is about 2.2%.

SMILES	FXN GAA850 act	Env fusion inh	NR2E3 ag-1	V-ATPase pHluor	GalR3 antag	NR2E3 ag-2	GalR3 conf	CNG parental
CCOC(=O)/C(C#N)=C/c1cn(CCC(=O)O)nc1-c1ccc(OC)cc1	-0.6	1.5	3.4	-0.7	13.8*	2.2	6.9	0.1
O=C(NC1CCCCC1c1ccccc1)c1ccccc1 (stereo not given)	-0.1	-20.7	-15.8	-2.6	16.0*	x	4.3	-0.3
C[C@H]1CN([C@@H](C)CO)S(=O)(=O)c2ccc(C#CC3CC3)cc2O[C@H]1CN(C)C(=O)C1CCCCC1	x	24.1[16.7 µM]	x	x	x	x	x	x
COc1cccc(NC(=S)N(CCCN2CCCC2)Cc2ccco2)c1	-0.7	-10.9	-1.1	8.4	21.0*	1.8	1.3	0.5
O=C(Nc1ccc(S(=O)(=O)N2CCCC2)cc1)c1ccc(CN2CCOCC2)cc1	-4.5	73.6*	-19.1	5.0	106.9*	3.1	64.1*	0.2
COC(C[C@H]1O[C@H]1[C@H](O)[C@H](C)OCc1ccccc1)OC	0.2	4.5	-0.5	1.0	x	x	0.8	0.3
CCN1CC(=O)Nc2cc(S(=O)(=O)N3CCOCC3)ccc21	1.3	-9.1	16.4	0.5	15.6*	3.0	-2.2	0.2
O=C(CSc1nnc(-c2ccco2)c(-c2ccco2)n1)c1ccccc1	2.1	-9.5	-34.0	1.6	12.7*	1.0	2.1	-0.1
Cc1cc(C(=O)Nc2sccc2C(N)=O)c(C)o1	-0.5	-0.7	-0.8	-5.2	-6.9	x	x	x
C=C1CC(COc2ccc3c(C)c(Cl)c(=O)oc3c2)(c2ccccc2)OC1=O (stereo not given)	6.7	-51.4	-10.1	-1.9	37.5*	x	17.6*	2.9*
Nc1nc(Cl)nc2c1ncn2[C@H]1C[C@H](O)[C@@H](CO)O1	-12.1	-7.3	21.4	5.2	49.3*	3.6	56.9*	1.3*
CCOC(=O)/C(C#N)=C/c1cn(CCC(=O)O)nc1-c1ccccc1	3.6	-8.1	-25.0	-0.2	-4.3	-0.1	x	x
CCCCCCNS(=O)(=O)c1ccc(NC(=O)C2CCCO2)cc1 (stereo not given)	4.5	26.6	-8.8	-3.2	15.0*	-1.6	25.7*	-0.3
CCN(CC)S(=O)(=O)c1ccc(Cl)c(NC(=O)COC(=O)c2cccn2C)c1	0.2	8.1	11.6	-1.6	64.9*	7.4	-2.4	0.0
CC(C)Oc1ncnc2c1[nH]c1ccccc12	-1.0	-2.2	9.4	2.6	19.4*	0.9	6.0	-0.4
CN(C)S(=O)(=O)c1cccc(C(=O)Nc2ccccc2[N+](=O)[O-])c1	0.4	29.5	-3.7	x	15.3*	-1.4	2.3	-0.1
CCOC(=O)c1c(C)[nH]c(C(=O)C(C)OC(=O)c2cnc(C)cn2)c1C (stereo not given)	1.3	x	4.0	0.7	-4.2	0.1	x	x
Cc1ccc(S(=O)(=O)N(C)C[C@@H]2Oc3ccc(NC(=O)Nc4ccc5c(c4)OCO5)cc3CC(=O)N([C@H](C)CO)C[C@@H]2C)cc1	x	-25.1[16.7 µM]	x	x	x	x	x	x
Cc1ccc(NS(=O)(=O)c2ccc(C(=O)NC3CCN(Cc4ccccc4)CC3)cc2)cc1	-1.8	7.7	26.5	-1.1	90.5*	x	103.2*	0.6
C/C=C/c1ccc2c(c1)O[C@@H](CN(C)Cc1ccncc1)[C@@H](C)CN([C@H](C)CO)S2(=O)=O	x	5.5[16.7 µM]	x	x	x	x	x	x
Cc1cc(=O)c2cccc(Br)c2[nH]1	-0.4	x	4.6	-1.5	0.2	-0.4	x	x
CCC(C)(C)c1ccc(Oc2cccc(C(=O)O)c2)cc1	1.8	-8.1	-89.8	1.9	-9.6	-2.0	x	x
C/C=C/c1cnc2c(c1)C(=O)N([C@H](C)CO)C[C@@H](C)[C@@H](CN(C)C(=O)CN1CCOCC1)O2	x	-9.9[16.7 µM]	x	x	x	x	x	x
CCCCN(C)C(=O)c1cc2cc([N+](=O)[O-])cc(OC)c2oc1=O	-0.8	-4.2	-1.7	-5.1	21.6*	0.1	2.2	0.2
CO[C@@H]1CN(C)C(=O)c2ccc(NC(=O)Nc3ccccc3F)cc2OC[C@H](C)NC[C@H]1C	x	-29.9[16.7 µM]	x	x	x	x	x	x
SMILES	FXN GAA850 act	Env fusion inh	NR2E3 ag-1	V-ATPase pHluor	GalR3 antag	NR2E3 ag-2	GalR3 conf	CNG parental
C[C@@H]1CCCCO[C@@H](CN(C)C(=O)c2ccccc2)[C@@H](C)CN([C@@H](C)CO)C(=O)c2cc(NC(=O)c3ccccc3)ccc2O1	x	7.1[16.7 µM]	x	x	x	x	x	x
O=C(Nc1nc(-c2ccc(Cl)cc2Cl)cs1)c1ccc(OCC2CCCO2)cc1 (stereo not given)	-1.7	10.2	-8.1	-3.8	92.5*	6.3	109.3*	-0.6
CO[C@@H]1CN(C)C(=O)c2ccc(NS(=O)(=O)c3ccc(Cl)cc3)cc2OC[C@H](C)N(C)C[C@@H]1C	x	-4.6[16.7 µM]	x	x	x	x	x	x
COCCNC(=O)C/C(C)=N/NC(=O)C(=O)NC1CCCCC1	0.3	-1.5	-28.6	1.3	12.7*	3.5	2.4	0.3
O=C(Nc1cc(Cl)ccc1N1CCOCC1)c1ccco1	2.1	6.0	5.2	-2.2	-2.4	x	x	x
COc1ccc([C@@H]2[C@@H]3C(=O)N(C(C)(C)C)C(=O)[C@@H]3[C@]3(C)C(=O)N(c4cccc(F)c4)C(=O)N23)cc1	1.6	36.7	-2.0	1.2	-0.4	-1.9	x	x
CC1CCCC/C1=N/Nc1ccc([N+](=O)[O-])cc1[N+](=O)[O-] (stereo not given)	0.6	x	23.6	10.2	-0.6	-0.6	x	x
CCCc1[nH]nc2c1C(c1ccc(OC)c(CSC3=NCCS3)c1)C(C#N)=C(N)O2 (stereo not given)	1.6	-74.6	-20.6	-1.5	20.1*	-2.6	2.7	0.5
Nc1nnnn1/N=C\c1ccc(Cl)c([N+](=O)[O-])c1	2.7	-82.4	5.2	3.6	18.0*	1.9	13.8*	0.1
